Source: PubChem BioAssay
Compounds with a hit are over-represented: about 1.5% of the library has one in this group of screens.
Casp6 inh = blocks human caspase-6 cleavage activity; purified caspase-6, Z-VEID-R110 cleavage fluorescence; 350,000 compounds, 0.53% hits; inhibition, % at 12.5 µM; AID 686996;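 active = mean inhibition across replicates at least about 35%, with every replicate also reaching that limit, limit read from the data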;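 note: 0% = median of neutral control wells and 100% = no fluorescence left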
DNMT1 block = inhibitors of human DNMT1. AID 588458. DNMT1 molecular beacon, Hinp1I cleavage, fluorescence. P26358. inhibition (reported as % activation of signal), % at 10 µM. 360,000 compounds, 0.83% hits
NSD2 inh = inhibitors of human histone methyltransferase NSD2. NSD2 peptide methylation, AlphaScreen, 120 min. inhibition, % at 12.5 µM. 310,000 compounds, 0.54% hits
HCV NS3 hel inh = inhibitors of Hepatitis C virus NS3 helicase; NS3 helicase DNA unwinding, Cy5 molecular beacon fluorescence; inhibition, % at 10.9 µM; 290,000 compounds, 0.56% hits; AID 1800;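 active = inhibition above the mean of all tested compounds plus 3 SD, set per campaign, cut at about 35% in these data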;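 note: 0% = DMSO wells and 100% = thioflavine S control wells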
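Measured by: Cy5 fluorescence, 0 and 60 min reads / Assay system: NS3 helicase fragment of HCV / Control set: low DMSO, high thioflavine S at 110 µM / Times: 1 h reaction at 25 °C, ATP-initiated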
AlphaScreen art = interferes with AlphaScreen signal, flagging NSD2 false positives | shares compounds with NSD2 inh | AlphaScreen artifact counterscreen, preloaded methylated H4 peptide | AC35, µM (highest dose often 10 µM), inactives show at the highest dose activity change, negative = signal loss | 1,500 compounds, 9.4% hits | AID 1053174; call rule not given here
Numbers without * were called inactive; nt = no result given; [ ] = dose if it differs, or a comment. Cut-off read from the data, not from the text of the source, unless noted: active = inhibition above about 50%; inactive = the rest.

SMILES	Casp6 inh	DNMT1 block	NSD2 inh	HCV NS3 hel inh	AlphaScreen art
O=C(CC1C(=O)N(c2ccccc2)C(=S)N1c1ccccc1)c1ccc(Br)cc1 (stereo not drawn)	-8	-1	50*	-11	2%
CO[C@@H]1CN(C)C(=O)c2ccc(NS(=O)(=O)c3ccccc3)cc2OC[C@@H](C)N(C(=O)NC(C)C)C[C@H]1C	-2	nt	nt	nt	nt
COc1cccc(-c2nn3c(-c4ccco4)nnc3s2)c1	nt	6	90*	nt	-5%
Cc1c(C#N)c(N)nc2c3c(sc12)NC(=O)CC3c1ccc(F)cc1 (stereo not drawn)	nt	-15	-1	-2	nt
O=C(C[C@@H]1CC[C@H]2[C@@H](COC[C@H](O)CN2C(=O)Cc2ccccc2)O1)NC1CCCC1	1	nt	nt	nt	nt
Cc1cc(C)c(Nc2cc(S(=O)(=O)O)c(N)c3c2C(=O)c2ccccc2C3=O)c(C)c1	nt	80*	145*	24	6.2µM*
O=C1c2ccccc2C(=O)N1Cc1ccco1	nt	0	-3	5	nt
Fc1ccccc1NC(=S)Nc1cccc2cnccc12	27	-2	99*	-14	-4%
O=C(O)c1ccc(NN=Cc2cc(=O)[nH]c(=O)[nH]2)cc1	0	-4	0	nt	nt
C[C@@H](O)C#Cc1cnc2c(c1)C(=O)N([C@@H](C)CO)C[C@H](C)[C@H](CN(C)C(=O)Cc1ccncc1)O2	-2	nt	nt	nt	nt
C[C@H](CO)N1C[C@H](C)[C@H](CN(C)Cc2ccccn2)Oc2ncc(-c3ccc(F)cc3)cc2C1=O	1	nt	nt	nt	nt
CCOC(=O)N1CCN(C2=Nc3cccc4cccc2c34)CC1	nt	3	71*	-1	-4%
Cc1cc(C)n(Cc2ccc(C(=O)O)cc2)n1	-3	0	-1	-2	nt
CCCc1c(C(=O)N/N=C/C(C)=C/c2ccccc2)nnn1-c1nonc1N	2	6	-2	5	nt
C[C@@H]1CN([C@H](C)CO)C(=O)c2cccc(NS(=O)(=O)c3ccc(Cl)cc3)c2O[C@H]1CN(C)C	2	nt	nt	nt	nt
c1cncc(CNc2ncnc3sc4c(c23)CCCC4)c1	1	-1	1	10	nt
Cc1ccc(/C=C2\SC(=S)N(CCCC(=O)Nc3cccc(C(=O)O)c3)C2=O)cc1	3	2	7	-13	nt
CCC(=O)Nc1ccc2c(c1)OC[C@H](C)N(Cc1ccccn1)C[C@@H](C)[C@H](OC)CN(C)C2=O	-5	nt	nt	nt	nt
CCOC(=O)SC1=N/C(=C\c2ccc(N(C)C)cc2)C(=O)S1	7	-4	14	15	nt
C[C@@H]1CN([C@@H](C)CO)C(=O)c2cc(NS(=O)(=O)c3ccccc3)ccc2O[C@H]1CN(C)Cc1ccccc1	-1	nt	nt	nt	nt
CC(=O)Nc1ccc(NC2=C/C(=N/S(=O)(=O)c3cccs3)c3ccccc3C2=O)cc1	99*	48	83*	-11	-10%
COCC#Cc1cnc2c(c1)C(=O)N([C@H](C)CO)C[C@H](C)[C@H](CN(C)C(=O)c1cnccn1)O2	1	nt	nt	nt	nt
Cc1cccc(-n2c(Cn3nc(C)c([N+](=O)[O-])c3C)n[nH]c2=S)c1	nt	0	125*	-4	2%
COc1cccc(/C=C2/C(=O)NN(c3ccccc3)C2=O)c1	8	-4	10	24	nt
Cc1ccc2[nH]c3c(c2c1)CN(C(=O)CN(C)CC1OCCO1)CC3	nt	-13	64*	-9	-5%
SMILES	Casp6 inh	DNMT1 block	NSD2 inh	HCV NS3 hel inh	AlphaScreen art
O=C(O)C1CC(Br)C(Br)CC1C(=O)O (stereo not drawn)	nt	10	-1	nt	nt
O=C(C[C@@H]1C[C@H]2c3cc(NC(=O)C4CCC4)ccc3O[C@H]2[C@H](CO)O1)NCc1ccccn1	0	nt	nt	nt	nt
COc1ccc(-n2ncc3c(NCCCn4ccnc4)ncnc32)cc1	-4	0	121*	-1	0%
CCOc1cc2c(C#N)c(N3CCOCC3)nc(N)c2c(N)n1	nt	18	70*	nt	1%
O=C(N/N=C/c1cc2c(cc1[N+](=O)[O-])OCO2)c1ccccn1	5	-1	53*	9	-4%
CCN(CC)CC(C)(C)C(=O)/C=C/c1ccc(/C=C/C(=O)C(C)(C)CN(CC)CC)cc1	-25	3	101*	nt	-3%
COc1ccc2nc3cccc(OC)c3nc2c1	50*	35	101*	2	-1%
Cc1cc(C)nc(N2CCC(C(=O)NCCc3ccccc3)CC2)n1	nt	2	-1	-1	nt
COc1cccc(NC(=O)c2ccc3c(c2)OCCO3)c1	-2	-1	113*	0	-2%
COc1ccc(C2C(C(=O)/C=C/c3ccco3)=C(O)C(=O)N2CCN2CCOCC2)cc1OC (stereo not drawn)	-1	0	72*	9	-1%
CC1(C)C=C2C(=NN(c3ccccc3)C(N)=C2C#N)CO1	84*	-11	100*	4	-9%
Cc1ccc(-n2c(C)c(C)c3c(N)ncnc32)cc1	0	0	67*	5	-7%
COc1ccc2nc(NC(=O)CS(=O)(=O)c3ccc(C)cc3)sc2c1	6	-3	69*	-6	-1%
CCN(CC)CCCNC(=O)C1CCN(C(=O)c2oc3cc4sc(N(C)C)nc4cc3c2C)CC1	-12	-3	57*	-1	0%
Cc1csc(SCC(=O)Nc2ccc3c(c2)OCCO3)n1	-1	1	62*	25	0%
O=c1[nH]c(COc2ccccc2)nc2ccccc12	-1	0	-2	0	nt
C=CCn1c(SCc2ccc(C#N)cc2)nnc1-c1ccc(C)cc1	nt	0	61*	0	-2%
CN(Cc1c(O)ccc2c1oc(=O)c1ccccc12)C1CCCCC1	nt	44	75*	4	2%
CCCCCCC(=O)O	-5	1	nt	nt	nt
CCN(CC)CCCNc1nc(-n2nc(C)cc2C)nc2sc3c(c12)CC(C)(C)OC3	-12	-1	76*	-10	-5%
COc1cc(/C=N/N2CCN(C3c4ccccc4-c4ccccc43)CC2)cc(OC)c1OC	0	-10	144*	0	2%[5 µM]
O=[N+]([O-])c1ccc(-c2cccnc2)cc1	-3	10	158*	nt	0%
CC(Nc1cccc2ccccc12)C(=O)N/N=C/c1ccccn1 (stereo not drawn)	nt	-11	132*	10	-8%
CN(c1ccc(C(=O)O)cc1)S(=O)(=O)c1ccccc1	nt	0	52*	3	0%
COc1ccc(CN(C)C[C@H]2OCCCC[C@H](C)Oc3ccc(NC(=O)c4ccncc4)cc3C(=O)N([C@H](C)CO)C[C@@H]2C)cc1	-2	nt	nt	nt	nt
C[C@@H]1CN([C@H](C)CO)C(=O)c2cc(NS(=O)(=O)c3cn(C)cn3)ccc2O[C@H]1CN(C)Cc1ccc(Cl)c(Cl)c1	4	nt	nt	nt	nt
c1ccc(-c2nc(N3CCOCC3)c3ccccc3n2)nc1	nt	2	64*	5	-7%
C[C@H]1CCCCO[C@@H](CN(C)Cc2ccc3c(c2)OCO3)[C@@H](C)CN([C@@H](C)CO)C(=O)c2cc(NS(=O)(=O)c3ccccc3)ccc2O1	3	nt	nt	nt	nt
